Measured values: ChEMBL document CHEMBL4813987, “Membrane active 7-thiazoxime quinolones as novel DNA binding agents to decrease the genes expression and exert potent anti-methicillin-resistant Staphylococcus aureus activity” (Eur J Med Chem, 2021)
The source made the active and inactive calls. The rule behind the calls is not given here.

Tests used:
Staphylococcus aureus [1] = assay: Antibacterial activity against methicillin-resistant Staphylococcus aureus assessed as reduction in microbial growth by two fold microdilution method; format: functional
Outline: (§1)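 MIC determined by the standard two-fold broth micro-dilution assay, with norfloxacin and ciprofloxacin as reference agents.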

Staphylococcus aureus [2] = assay: Antibacterial activity against Staphylococcus aureus assessed as reduction in microbial growth by two fold microdilution method; format: functional; outline: as §1
Staphylococcus aureus [3] = assay: Antibacterial activity against Staphylococcus aureus ATCC 25923 assessed as reduction in microbial growth by two fold microdilution method; format: functional
Staphylococcus aureus [4] = assay: Antibacterial activity against Staphylococcus aureus ATCC 29213 assessed as reduction in microbial growth by two fold microdilution method; format: functional
Enterococcus faecalis = assay: Antibacterial activity against Enterococcus faecalis assessed as reduction in microbial growth by two fold microdilution method; format: functional
Klebsiella pneumoniae = assay: Antibacterial activity against Klebsiella pneumonia assessed as reduction in microbial growth by two fold microdilution method; format: functional
Acinetobacter baumannii = assay: Antibacterial activity against Acinetobacter baumannii assessed as reduction in microbial growth by two fold microdilution method; format: functional
Escherichia coli [5] = assay: Antibacterial activity against Escherichia coli assessed as reduction in microbial growth by two fold microdilution method; format: functional
Escherichia coli [6] = assay: Antibacterial activity against Escherichia coli ATCC 25922 assessed as reduction in microbial growth by two fold microdilution method; format: functional
Pseudomonas aeruginosa [7] = assay: Antibacterial activity against Pseudomonas aeruginosa assessed as reduction in microbial growth by two fold microdilution method; format: functional
Pseudomonas aeruginosa [8] = assay: Antibacterial activity against Pseudomonas aeruginosa ATCC 27853 assessed as reduction in microbial growth by two fold microdilution method; format: functional
Staphylococcus aureus [9] = assay: Potency index, ratio of norfloxacin MIC to test compound MIC for antibacterial activity against methicillin-resistant Staphylococcus aureus assessed as reduction in microbial growth by two fold microdilution method; format: functional
Staphylococcus aureus [10] = assay: Antibacterial activity against methicillin-resistant Staphylococcus aureus assessed as reduction in bacterial growth at 50 to 300 ug/ml measured after 14 passages; format: functional, organism-based; conditions: dose 50-300 µg/ml

SMILES | MIC (Staphylococcus aureus [1]) [µg/mL] | MIC (Staphylococcus aureus [2]) [µg/mL] | MIC (Staphylococcus aureus [3]) [µg/mL] | MIC (Staphylococcus aureus [4]) [µg/mL] | MIC (Enterococcus faecalis) [µg/mL] | MIC (Klebsiella pneumoniae) [µg/mL] | MIC (Acinetobacter baumannii) [µg/mL] | MIC (Escherichia coli [5]) [µg/mL] | MIC (Escherichia coli [6]) [µg/mL] | MIC (Pseudomonas aeruginosa [7]) [µg/mL] | MIC (Pseudomonas aeruginosa [8]) [µg/mL] | Ratio (Staphylococcus aureus [9]) | Activity (Staphylococcus aureus [10])
CCn1cc(C(=O)O)c(=O)c2cc(F)c(N3CCN(C/C(=N\OCc4ccccc4)c4nccs4)CC3)cc21 | 0.25 | 4 | 0.25 | 256 | 0.25 | 128 | 1 | 0.5 | 64 | 0.5 | 1 | 64 | –
O=C(CN1CCN(c2cc3c(cc2F)c(=O)c(C(=O)O)cn3C2CC2)CC1)c1nccs1 | 16 | 1 | 4 | 2 | 8 | 16 | 2 | 4 | 4 | 1 | 1 | – | –
CCO/N=C(\CN1CCN(c2cc3c(cc2F)c(=O)c(C(=O)O)cn3C2CC2)CC1)c1nccs1 | 0.25 | 0.25 | 0.5 | 4 | 0.25 | 0.25 | 1 | 2 | 32 | 0.25 | 0.25 | – | –
CC(C)(C)O/N=C(\CN1CCN(c2c(F)cc3c(=O)c(C(=O)O)cn(C4CC4)c3c2Cl)CC1)c1nccs1 | 0.25 | 0.25 | 0.5 | 0.25 | 0.25 | 256 | 0.25 | 4 | 0.25 | 0.25 | 0.25 | – | inactive
CCO/N=C(\CN1CCN(c2cc3c(cc2F)c(=O)c(C(=O)O)cn3CC)CC1)c1nccs1 | 0.25 | 8 | 0.5 | 4 | 16 | 256 | 2 | 0.25 | 256 | 0.25 | 8 | 64 | –
CCn1cc(C(=O)O)c(=O)c2cc(F)c(N3CCN(C/C(=N\OC(C)(C)C)c4nccs4)CC3)cc21 | 0.25 | 0.25 | 1 | 16 | 0.25 | 1 | 16 | 1 | 1 | 2 | 1 | 64 | –
CO/N=C(\CN1CCN(c2c(F)cc3c(=O)c(C(=O)O)cn(C4CC4)c3c2Cl)CC1)c1nccs1 | 0.25 | 0.25 | 0.5 | 0.25 | 0.25 | 0.25 | 0.25 | 0.25 | 0.25 | 1 | 0.25 | – | inactive
O=C(O)c1cn(C2CC2)c2c(Cl)c(N3CCN(C/C(=N\OCc4ccccc4)c4nccs4)CC3)c(F)cc2c1=O | 0.25 | 2 | 1 | 2 | 0.25 | 0.25 | 0.25 | 0.25 | 0.25 | 1 | 0.25 | – | –
O=C(O)c1cn(C2CC2)c2cc(N3CCN(C/C(=N\OCc4ccccc4)c4nccs4)CC3)c(F)cc2c1=O | 0.25 | 0.25 | 1 | 0.5 | 2 | 256 | 8 | 0.25 | 256 | 0.25 | 1 | – | –
CCO/N=C(\CN1CCN(c2c(F)cc3c(=O)c(C(=O)O)cn(C4CC4)c3c2Cl)CC1)c1nccs1 | 0.25 | 0.25 | 0.5 | 0.25 | 0.25 | 256 | 0.25 | 0.25 | 256 | 0.25 | 0.25 | – | inactive
COC(=O)CO/N=C(\CN1CCN(c2c(F)cc3c(=O)c(C(=O)O)cn(C4CC4)c3c2Cl)CC1)c1nccs1 | 0.25 | 0.25 | 0.25 | 0.25 | 0.25 | 256 | 4 | 4 | 0.5 | 0.25 | 0.25 | – | –
CCn1cc(C(=O)O)c(=O)c2cc(F)c(N3CCN(C/C(=N\OCC(=O)OC)c4nccs4)CC3)cc21 | 0.25 | 4 | 0.25 | 2 | 0.25 | 256 | 1 | 32 | 0.25 | 0.25 | 0.25 | 64 | –
CO/N=C(\CN1CCN(c2cc3c(cc2F)c(=O)c(C(=O)O)cn3C2CC2)CC1)c1nccs1 | 0.25 | 0.25 | 0.25 | 0.25 | 0.25 | 256 | 1 | 0.25 | 256 | 0.25 | 2 | – | inactive
C=CCO/N=C(\CN1CCN(c2cc3c(cc2F)c(=O)c(C(=O)O)cn3C2CC2)CC1)c1nccs1 | 0.25 | 0.25 | 0.25 | 32 | 0.25 | 0.25 | 0.25 | 1 | 0.5 | 0.25 | 0.25 | – | –
CC(C)(C)O/N=C(\CN1CCN(c2cc3c(cc2F)c(=O)c(C(=O)O)cn3C2CC2)CC1)c1nccs1 | 4 | 4 | 1 | 4 | 2 | 64 | 4 | 128 | 1 | 0.25 | 0.25 | – | –
CCn1cc(C(=O)O)c(=O)c2cc(F)c(N3CCNCC3)cc21 [NORFLOXACIN] | 16 | 4 | 2 | 2 | 4 | 4 | 2 | 16 | 16 | 2 | 8 | – | –
C=CCO/N=C(\CN1CCN(c2c(F)cc3c(=O)c(C(=O)O)cn(C4CC4)c3c2Cl)CC1)c1nccs1 | 0.25 | 0.25 | 0.25 | 0.5 | 0.25 | 256 | 0.25 | 0.25 | 0.5 | 0.25 | 0.25 | – | –
